From ChEMBL document CHEMBL4265871, “Novel alkylated azoles as potent antifungals” (Eur J Med Chem, 2017)
Values after ≈ are worked out from the molar mass of the structure shown.

Columns and labels:
[1] = Selectivity index, ratio of EC50 for toxicity in human BEAS2B cells to MIC100 for antifungal activity against Candida albicans ATCC 10231; assay type: cell-based; details: BEAS-2B cells, read-out: Selectivity Index
Summary of the method: (§1)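 Selectivity index is the EC50 against the mammalian line (A549 or BEAS-2B) divided by the MIC against the given fungal strain.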

[2] = Selectivity index, ratio of EC50 for toxicity in human A549 cells to MIC for antifungal activity against Candida parapsilosis ATCC 22019
Candida albicans [3] = test: Antifungal activity against Candida albicans ATCC 10231 incubated for 48 hrs by modified CLSI M27-A3 protocol based method; assay type: functional; details: ATCC 10231, 48 h, read-out: MIC100
Summary of the method: (§2)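 For C. albicans ATCC 10231, C. krusei ATCC 6258 and C. parapsilosis ATCC 22019, MIC-0 was read, meaning complete growth inhibition. For azole controls, MIC-2 (50% growth inhibition) was reported instead. Caspofungin and voriconazole were tested here; other controls came from earlier work.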

[4] = Hemolytic activity in mouse erythrocytes assessed as hemolysis level at 125 ug/ml incubated for 1 hr at 37 degC; assay type: ADME, cell-based, Erythrocyte; details: read-out: Activity
Summary of the method: (§3)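 Mouse erythrocytes incubated 1 h at 37 °C with test agents over 1.95 to 125 µg/mL. Percent lysis is read for each concentration.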

[5] = Selectivity index, ratio of […] for toxicity in human BEAS2B cells to MIC50 for antifungal activity against Aspergillus terreus ATCC MYA-3633; assay type: cell-based; details: BEAS-2B cells, read-out: Selectivity Index
[6] = Selectivity index, ratio of […] for toxicity in human A549 cells to MIC50 for antifungal activity against Aspergillus terreus ATCC MYA-3633; assay type: cell-based; details: read-out: Selectivity Index
[7] = Selectivity index, ratio of […] for toxicity in human A549 cells to MIC50 for antifungal activity against Aspergillus nidulans ATCC 38163; assay type: cell-based; details: read-out: Selectivity Index
[8] = Selectivity index, ratio of EC50 for toxicity in human A549 cells to MIC50 for antifungal activity against ITC and FLC-susceptible Candida albicans ATCC MYA-2876; assay type: cell-based; details: read-out: Selectivity Index; summary of the method: as §1
[9] = Selectivity index, ratio of EC50 for toxicity in human BEAS2B cells to MIC50 for antifungal activity against Candida glabrata ATCC 2001; assay type: cell-based; details: BEAS-2B cells, read-out: Selectivity Index; summary of the method: as §1
[10] = Selectivity index, ratio of EC50 for toxicity in human A549 cells to MIC100 for antifungal activity against Candida albicans ATCC 10231; assay type: cell-based; details: read-out: Selectivity Index; summary of the method: as §1
[11] = Selectivity index, ratio of EC50 for toxicity in human BEAS2B cells to MIC50 for antifungal activity against Candida krusei ATCC 6258; details: BEAS-2B cells
[12] = Selectivity index, ratio of EC50 for toxicity in human A549 cells to MIC50 for antifungal activity against ITC and FLC-resistant Candida albicans ATCC 1237; assay type: cell-based; details: read-out: Selectivity Index; summary of the method: as §1
Candida albicans [13] = test: Antifungal activity against ITC and FLC-susceptible Candida albicans ATCC MYA-2876 incubated for 48 hrs by modified CLSI M27-A3 protocol based method; assay type: functional; details: ATCC MYA-2876, 48 h
Summary of the method: (§4)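 Because these Candida strains show trailing growth, MIC-2 was read, meaning 50% growth inhibition. Caspofungin and voriconazole were tested here; other controls came from earlier work.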

[14] = Selectivity index, ratio of EC50 for toxicity in human A549 cells to MIC50 for antifungal activity against Candida krusei ATCC 6258
Candida parapsilosis = test: Antifungal activity against Candida parapsilosis ATCC 22019 incubated for 48 hrs by modified CLSI M27-A3 protocol based method; assay type: functional; details: Lodderomyces parapsilosis, ATCC 22019, 48 h; read-out: MIC100; summary of the method: as §2
[15] = Selectivity index, ratio of […] for toxicity in human BEAS2B cells to MIC50 for antifungal activity against Aspergillus flavus ATCC MYA-3631; assay type: cell-based; details: BEAS-2B cells, read-out: Selectivity Index
[16] = Hemolytic activity in mouse erythrocytes assessed as hemolysis level at 15.6 ug/ml incubated for 1 hr at 37 degC; assay type: ADME, cell-based, Erythrocyte; details: read-out: Activity; summary of the method: as §3
in vitro = details: mouse, mouse erythrocytes
Aspergillus flavus = test: Antifungal activity against Aspergillus flavus ATCC MYA-3631 incubated for 48 hrs by CLSI M38-A2 protocol based method; assay type: functional; details: ATCC MYA-3631, 48 h, read-out: MIC100
Candida albicans [17] = test: Antifungal activity against ITC and FLC-resistant Candida albicans ATCC MYA-1003 incubated for 48 hrs by modified CLSI M27-A3 protocol based method; assay type: functional; details: ATCC MYA-1003, 48 h; summary of the method: as §4
Candida albicans [18] = test: Antifungal activity against ITC and FLC-susceptible Candida albicans ATCC MYA-2310 incubated for 48 hrs by modified CLSI M27-A3 protocol based method; assay type: functional; details: ATCC MYA-2310, 48 h
[19] = Selectivity index, ratio of EC50 for toxicity in human BEAS2B cells to MIC for antifungal activity against Candida parapsilosis ATCC 22019; details: BEAS-2B cells
Candida albicans [20] = test: Antifungal activity against Candida albicans ATCC 64124 incubated for 48 hrs by modified CLSI M27-A3 protocol based method; assay type: functional; details: ATCC 64124, 48 h
[21] = Selectivity index, ratio of EC50 for toxicity in human BEAS2B cells to MIC50 for antifungal activity against ITC and FLC-resistant Candida albicans ATCC MYA-1003; assay type: cell-based; details: BEAS-2B cells, read-out: Selectivity Index; summary of the method: as §1
[22] = Toxicity in human BEAS2B cells assessed as reduction in cell viability incubated for 24 hrs by resazurin dye based assay; details: BEAS-2B cells
Summary of the method: (§5)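 Toxicity tested in the nucleated lines A549 and BEAS-2B to give EC50 values. Selectivity index is EC50 against the mammalian line divided by the MIC against a given fungal strain.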

[23] = Selectivity index, ratio of EC50 for toxicity in human A549 cells to MIC50 for antifungal activity against ITC and FLC-susceptible Candida albicans ATCC MYA-2310; assay type: cell-based; details: read-out: Selectivity Index; summary of the method: as §1
[24] = Selectivity index, ratio of EC50 for toxicity in human A549 cells to MIC50 for antifungal activity against ITC and FLC-resistant Candida albicans ATCC MYA-90819; assay type: cell-based; details: read-out: Selectivity Index; summary of the method: as §1
[25] = Selectivity index, ratio of EC50 for toxicity in human A549 cells to MIC50 for antifungal activity against ITC and FLC-resistant Candida albicans ATCC MYA-1003; assay type: cell-based; details: read-out: Selectivity Index; summary of the method: as §1
[26] = Toxicity in human A549 cells assessed as reduction in cell viability incubated for 24 hrs by resazurin dye based assay; summary of the method: as §5
Aspergillus nidulans = test: Antifungal activity against Aspergillus nidulans ATCC 38163 incubated for 48 hrs by CLSI M38-A2 protocol based method; assay type: functional; details: ATCC 38163, 48 h, read-out: MIC100
[27] = Hemolytic activity in mouse erythrocytes assessed as hemolysis level at 31.3 ug/ml incubated for 1 hr at 37 degC; assay type: ADME, cell-based, Erythrocyte; details: read-out: Activity; summary of the method: as §3
[28] = Selectivity index, ratio of […] for toxicity in human A549 cells to MIC50 for antifungal activity against Aspergillus flavus ATCC MYA-3631; assay type: cell-based; details: read-out: Selectivity Index
[29] = Selectivity index, ratio of EC50 for toxicity in human BEAS2B cells to MIC50 for antifungal activity against Candida albicans ATCC 64124; assay type: cell-based; details: BEAS-2B cells, read-out: Selectivity Index; summary of the method: as §1

SMILES | selectivity ratio [1] | selectivity ratio [2] | MIC (Candida albicans [3]) [µM] | hemolysis at 1 h, 125 ug/ml [4] [%] | selectivity ratio [5] | selectivity ratio [6] | selectivity ratio [7] | selectivity ratio [8] | selectivity ratio [9] | selectivity ratio [10] | selectivity ratio [11] | selectivity ratio [12] | MIC50 (Candida albicans [13]) [µM] | selectivity ratio [14] | MIC (Candida parapsilosis) [µM] | selectivity ratio [15] | hemolysis at 1 h, 15.6 ug/ml [16] [%] | hemolysis at 1 h, 62.5 ug/ml (in vitro) [%] | MIC (Aspergillus flavus) [µM] | MIC50 (Candida albicans [17]) [µM] | further results
CCCCCCC(O)(Cn1cncn1)c1ccccc1Cl (stereo unspecified) | 4 | 261 | 25.3 (≈ 7.79 µg/mL) | 92 | 65 | 65 | 522 | 32 | 32 | 4 | 261 | 32 | 3.2 (≈ 0.985 µg/mL) | 261 | 0.39 (≈ 0.12 µg/mL) | 8 to 16 | 0 | 81.7 | 6.3 to 12.7 (≈ 1.94 to 3.91 µg/mL) | 25.3 (≈ 7.79 µg/mL) | MIC50 (Candida albicans [18]): 6.3 µM (≈ 1.94 µg/mL); selectivity ratio [19]: 261; MIC50 (Candida albicans [20]): > 102 µM; selectivity ratio [21]: 4; EC50 at 24 h [22]: > 31.3 µg/mL; selectivity ratio [23]: 16; selectivity ratio [24]: 16; selectivity ratio [25]: 4; EC50 at 24 h [26]: > 31.3 µg/mL; MIC (Aspergillus nidulans): 0.19 µM (≈ 0.0585 µg/mL); hemolysis at 1 h, 31.3 ug/ml [27]: 0%; selectivity ratio [28]: 8 to 16; selectivity ratio [29]: 1
CCCCCCC(O)(Cn1cncn1)c1ccc(F)cc1F (stereo unspecified) | 16 | 1170 | 6.3 (≈ 1.95 µg/mL) | 60.9 | 4 | 4 | 73 | 18 | 8 | 18 | 261 | 18 | 6.3 (≈ 1.95 µg/mL) | 292 | < 0.1 | 2 | 8.2 | 26.3 | 50.4 (≈ 15.6 µg/mL) | 6.3 (≈ 1.95 µg/mL) | MIC50 (Candida albicans [18]): 12.6 µM (≈ 3.9 µg/mL); selectivity ratio [19]: 1040; MIC50 (Candida albicans [20]): 25.2 µM (≈ 7.8 µg/mL); selectivity ratio [21]: 16; EC50 at 24 h [22]: > 31.3 µg/mL; selectivity ratio [23]: 9; selectivity ratio [24]: 18; selectivity ratio [25]: 18; EC50 at 24 h [26]: 35 µg/mL (≈ 113 µM); MIC (Aspergillus nidulans): 1.6 µM (≈ 0.495 µg/mL); hemolysis at 1 h, 31.3 ug/ml [27]: 10.4%; selectivity ratio [28]: 2; selectivity ratio [29]: 4
